# Activity calls are given as the source filed them. No cut-off for these calls is given here.
# How the values were obtained:
# [1] = molecular target: T1, Amyloid-beta precursor protein (Homo sapiens, UniProt P05067); assay: Inhibition of amyloid beta (1 to 42) (unknown origin) oligomer dissociation at 50 uM after 16 to 18 hrs by ELISA
# Procedure, shortened: (§1)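 Disaggregated biotinyl-Aβ(1-42) was diluted in PBS (pH 7.5) to 33.7 nM monomer to preform oligomers. Oligomers (16.8 nM, in PBS + 0.3% Tween 20) were combined with PBS containing the compound and 1% DMSO. The mixture was shaken at 150 rpm at room temperature for 16-18 h. Remaining oligomers were captured on NeutrAvidin and measured by SA-HRP/TMB at OD450.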
# [2] = molecular target: T1, Amyloid-beta precursor protein; assay: Inhibition of amyloid beta ((1 to 42) (unknown origin) oligomer assembly after 30 mins by biotinyl-streptavidin assay
# Procedure, shortened: (§2)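 Biotinyl-Aβ(1-42) was dried from HFIP, disaggregated with TFA for 10 min at room temperature, and taken up in DMSO (500 nM). Monomer was mixed into PBS containing the compound and 1% DMSO at ambient temperature. After 30 min, 0.3% Tween 20 stopped assembly. Oligomers were captured on NeutrAvidin, detected with SA-HRP and TMB, and read at OD450. Solvent control = 100%.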
# [3] = molecular target: T1, Amyloid-beta precursor protein; assay: Inhibition of amyloid beta (1 to 42) (unknown origin) oligomer assembly at 50 uM after 30 mins by biotinyl-streptavidin assay; procedure, shortened: as §2
# [4] = molecular target: T1, Amyloid-beta precursor protein; assay: Inhibition of amyloid beta (1 to 42) (unknown origin) oligomer dissociation after 16 to 18 hrs by ELISA; procedure, shortened: as §1
# [5] = molecular target: T1, Amyloid-beta precursor protein; assay: Inhibition of amyloid beta (1 to 40) (unknown origin) fibril formation assessed as shorter assemblies at 10 uM after 6 days by atomic force microscopy relative to control
# Acetylcholinesterase = Acetylcholinesterase (Homo sapiens, UniProt P22303); assay: Inhibition of AChE (unknown origin) by Ellman method
# Cholinesterase = Cholinesterase (Homo sapiens, UniProt P06276); assay: Inhibition of BuChE (unknown origin) by Ellman method
# Procedure, shortened: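 Equine serum BuChE in 0.1 M phosphate buffer pH 8 with 0.34 mM DTNB, 0.02 unit/mL enzyme and 0.55 mM S-butyrylthiocholine chloride. Inhibitor concentration dependence over 0–50 μM. Percent inhibition versus no-inhibitor control used to derive IC50.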
# T1 sequence (P05067 whole entry): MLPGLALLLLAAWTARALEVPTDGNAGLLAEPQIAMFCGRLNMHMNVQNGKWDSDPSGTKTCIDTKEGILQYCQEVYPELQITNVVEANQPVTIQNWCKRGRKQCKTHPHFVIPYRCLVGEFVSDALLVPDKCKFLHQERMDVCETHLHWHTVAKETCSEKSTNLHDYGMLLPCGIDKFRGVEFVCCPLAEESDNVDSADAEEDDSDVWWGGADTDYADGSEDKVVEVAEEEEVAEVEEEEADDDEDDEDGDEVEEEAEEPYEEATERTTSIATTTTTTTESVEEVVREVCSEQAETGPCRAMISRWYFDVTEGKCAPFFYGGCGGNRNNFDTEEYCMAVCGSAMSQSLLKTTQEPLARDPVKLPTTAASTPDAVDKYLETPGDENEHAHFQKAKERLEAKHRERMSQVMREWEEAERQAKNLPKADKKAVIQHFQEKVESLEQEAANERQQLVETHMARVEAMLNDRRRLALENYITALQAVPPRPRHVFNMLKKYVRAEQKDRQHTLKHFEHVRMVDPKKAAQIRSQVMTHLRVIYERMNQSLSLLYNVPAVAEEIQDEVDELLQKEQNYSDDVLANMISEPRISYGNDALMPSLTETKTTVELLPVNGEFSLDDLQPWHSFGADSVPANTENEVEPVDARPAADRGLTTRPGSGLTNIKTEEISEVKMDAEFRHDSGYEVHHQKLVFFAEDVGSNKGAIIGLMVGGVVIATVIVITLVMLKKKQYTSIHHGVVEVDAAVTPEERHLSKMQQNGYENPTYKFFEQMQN
# Chain of Acetylcholinesterase (P22303 whole entry): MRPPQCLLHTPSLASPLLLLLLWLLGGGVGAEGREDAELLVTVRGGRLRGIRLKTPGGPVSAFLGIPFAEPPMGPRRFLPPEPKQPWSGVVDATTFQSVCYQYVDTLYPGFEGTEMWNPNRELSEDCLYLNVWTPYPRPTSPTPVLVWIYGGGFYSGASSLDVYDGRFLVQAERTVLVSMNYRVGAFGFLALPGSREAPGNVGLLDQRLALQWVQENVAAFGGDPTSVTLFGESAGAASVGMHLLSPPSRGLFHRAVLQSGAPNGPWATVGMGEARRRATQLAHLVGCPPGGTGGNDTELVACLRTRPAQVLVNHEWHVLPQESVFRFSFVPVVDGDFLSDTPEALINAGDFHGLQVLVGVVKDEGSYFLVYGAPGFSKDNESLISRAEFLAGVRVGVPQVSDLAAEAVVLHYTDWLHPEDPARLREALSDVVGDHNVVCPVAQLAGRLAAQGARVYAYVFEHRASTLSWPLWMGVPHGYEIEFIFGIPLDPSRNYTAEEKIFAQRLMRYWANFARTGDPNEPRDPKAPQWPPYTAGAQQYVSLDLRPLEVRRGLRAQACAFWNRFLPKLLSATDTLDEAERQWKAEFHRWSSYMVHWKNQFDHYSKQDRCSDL
# Chain of Cholinesterase (P06276 whole entry): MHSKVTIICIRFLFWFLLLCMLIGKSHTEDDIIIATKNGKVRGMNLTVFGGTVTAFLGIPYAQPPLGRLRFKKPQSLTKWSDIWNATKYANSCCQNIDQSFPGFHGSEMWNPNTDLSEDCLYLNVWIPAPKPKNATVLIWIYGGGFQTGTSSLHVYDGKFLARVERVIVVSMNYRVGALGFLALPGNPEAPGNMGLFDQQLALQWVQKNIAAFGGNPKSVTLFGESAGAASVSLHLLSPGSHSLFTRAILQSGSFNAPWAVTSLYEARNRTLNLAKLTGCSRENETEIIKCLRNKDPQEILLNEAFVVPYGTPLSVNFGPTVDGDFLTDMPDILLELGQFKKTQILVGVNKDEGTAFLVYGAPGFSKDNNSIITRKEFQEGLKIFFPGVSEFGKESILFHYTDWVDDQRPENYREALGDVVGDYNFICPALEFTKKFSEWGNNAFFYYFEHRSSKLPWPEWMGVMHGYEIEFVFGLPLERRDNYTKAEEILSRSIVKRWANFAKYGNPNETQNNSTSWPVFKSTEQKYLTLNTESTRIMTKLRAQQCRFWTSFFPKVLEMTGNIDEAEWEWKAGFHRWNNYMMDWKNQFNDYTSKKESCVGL
SMILES,inhibition [1],IC50 [2],inhibition [3],IC50 [4],inhibition [5],IC50 (Acetylcholinesterase),IC50 (Cholinesterase)
COc1ccc2cc(C(=O)CN3CCC(Cc4ccccc4)CC3)c(=O)oc2c1,< 95%,36 µM,> 65%,,,,
COc1ccc2cc(C(=O)CN3CCN(c4ccccn4)CC3)c(=O)oc2c1,< 95%,,> 65%,,,,
COc1ccc2cc(C(=O)CN3CCN(c4ncccn4)CC3)c(=O)oc2c1,< 95%,1 µM,> 65%,4 µM,,,
COc1ccc2cc(C(=O)CN3CCN(c4ccccc4)CC3)c(=O)oc2c1,< 95%,21 µM,> 65%,6.5 µM,,,
COc1ccc2cc(C(=O)CN3CCC(c4ccccc4)CC3)c(=O)oc2c1,< 95%,14 µM,> 65%,29 µM,,,
COc1ccc2cc(C(=O)CN3CCOCC3)c(=O)oc2c1,< 95%,29 µM,> 65%,5 µM,,,
COc1ccc2cc(C(=O)CN3CCN(Cc4ccccc4)CC3)c(=O)oc2c1,< 95%,36 µM,> 65%,,Active,1.76 µM,
CCN(CC)Cc1cccc(C(=O)/C=C/c2ccc(-c3ccccc3)cc2)c1,,,,,,,8.27 µM

# — ChEMBL document CHEMBL2380294, “Design, synthesis and biological activity of multifunctional α,β-unsaturated carbonyl scaffolds for Alzheimer's disease” (Bioorg Med Chem Lett, 2013)
